Assay results published in paper PMC9279713 (Acta Pharmaceutica Sinica. B, 2021).

Experiments:
[1] = system: CT26, HCT116 and SW620 cells; assay: Western blotting of HIF-1α, PD-L1, HMGA1, p-Erk and p-Akt expression; format: cell-based
Procedure, shortened: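 Cells were exposed to a range of test compound concentrations and then lysed in RIPA buffer containing 1% protease and 2% phosphatase inhibitors. Total lysate (20 μg protein per lane) was run on SDS-PAGE and transferred to PVDF. Membranes were blocked in 5% milk/TBST, incubated with primary antibodies overnight at 4 °C, then with an HRP-labelled secondary antibody for 2 h at room temperature.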

[2] = system: HCT116 and CT26 cells; assay: Immunogenic cell death: immunofluorescence of CRT and HMGB1; format: cell-based; details: 100 nmol/L

deoxybouvardin [RA-V]
HMGA1 expression ([1]; CT26, HCT116 and SW620 cells): inhibited significantly | p-Akt and p-Erk expression ([1]; CT26, HCT116 and SW620 cells): decreased | PD-L1 expression ([1]; CT26 cells, different concentrations): down-regulated PD-L1 expression remarkably | ICD effect: pre-apoptotic CRT exposure to membrane surface [2]: failed to elicit significant pre-apoptotic CRT exposure
